What is called pIC50 is the IC50 on a negative log10 scale, so that one unit is a factor of ten. Read a high pIC50 as a low IC50.

This is an account of results in ChEMBL document CHEMBL1127829, “Nonpeptide peptidomimetic antagonists of the neuropeptide Y receptor: benextramine analogs with selectivity for the peripheral Y2 receptor” (J Med Chem, 1994).

pIC50: −log10 of the molar value.

A short description of assay [1]: Concentration producing half maximal displacement of [3H]NPY specific binding from benextramine sensitive NPY binding sites in rat brain membranes. The class given is cell membranes. In outline:
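Membranes from male Sprague–Dawley rat brain (250–300 g), 1.2–1.6 mg protein/mL, were incubated with 1.0 nM [3H]NPY and 10–12 concentrations (10⁻³–10⁻⁷ M) of compound. Incubation was in duplicate in Krebs–Ringer bicarbonate with 50 mM phosphate, 0.1% BSA and 0.05% bacitracin (pH 7.4), at 25 °C for 90 min. Nonspecific binding was set with 1 μM NPY. Bound ligand was collected on PEI-treated GF/A filters and counted by scintillation. Runs were done at least in triplicate, and averaged data were fit to a two-site competitive isotherm.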
In general terms: In a radioligand displacement assay an active substance lowers the binding of a labelled ligand.

Assay [2] is described as follows: Percentage of maximum displacement of 1.0 nM [3H]NPY from rat brain membranes homogenates using 1.0 uM NPY to determine specific binding. The class given is cell membranes. The settings on record: Membrane. In outline:
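Rat brain membranes (1.2–1.6 mg protein/mL) were incubated with 1.0 nM [3H]NPY and 10⁻³–10⁻⁷ M compound in duplicate. Buffer was pH 7.4 Krebs–Ringer bicarbonate/phosphate with BSA and bacitracin, at 25 °C for 90 min. Nonspecific binding was defined with 1.0 μM NPY, and results were filtered and counted by scintillation. The value is the maximal percentage of specific [3H]NPY binding displaced, from at least triplicate experiments.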

The species entered for assay [3] is Rattus norvegicus. The assay is described as follows: Relative potency in displacing 1 nM [3H]NPY from benextramine-sensitive rat brain NPYsites.

In assay [1], `N=C(N)N(CCCCCCNCC12C[C@H]3C[C@@H](C1)C[C@@H](C2)C3)CCSSCCN(CCCCCCNCC12C[C@H]3C[C@@H](C1)C[C@@H](C2)C3)C(=N)N` gave a pIC50 of 4.82. Besides, the maximal displacement of specific binding in assay [2] was 68%. In assay [3], the Relative potency is 3.8.

`COc1ccccc1CNCCCCCCNCCSSCCNCCCCCCNCc1ccccc1OC` [BENEXTRAMINE] gave a negative logarithm of the IC50 (pIC50) in assay [1] of 4.24. This compound returned a maximal displacement of specific binding in assay [2] of 65%. Further, the Relative potency in assay [3] stood at 1.

`c1ccc2cc(CNCCCCCCNCCCCCCNCCCCCCNCc3ccc4ccccc4c3)ccc2c1` showed a negative logarithm of the IC50 (pIC50) in assay [1] of 4.32. Also, the maximal displacement of specific binding in assay [2] was 75%. In assay [3], this compound returned a Relative potency of 1.

With `c1ccc2cc(CNCCCCCCNCCSSCCNCCCCCCNCc3ccc4ccccc4c3)ccc2c1`, in assay [1], the pIC50 was 4.50. The same compound yielded a maximal displacement of specific binding in assay [2] of 68%. The compound also registered a Relative potency in assay [3] of 1.8.

`N=C(N)N(CCCCCCNCc1ccc2ccccc2c1)CCSSCCN(CCCCCCNCc1ccc2ccccc2c1)C(=N)N` showed a pIC50 in assay [1] of 4.83. Moreover, the maximal displacement of specific binding in assay [2] was determined as 76%. This compound yielded a Relative potency in assay [3] of 3.9.

In turn, `N=C(N)N(CCCCCCNCc1ccc2ccccc2c1)CCCCCCN(CCCCCCNCc1ccc2ccccc2c1)C(=N)N` had a negative logarithm of the IC50 (pIC50) in assay [1] of 4.74. The compound further had a maximal displacement of specific binding in assay [2] of 72%. The Relative potency in assay [3] amounted to 2.6.
